Experiment [1] is described as follows: Cytotoxicity against […] HII4E cells after 48 hrs by MTT assay. The format is cell-based. The essentials: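 Adherent […] hepatoma cells attached 24 h in 96-well plates, then exposed to compound 24 h. H2O2 positive control, DMSO negative control. At 48 h of culture, MTT added (0.5 mg/mL final) for 3 h. Cells washed, formazan dissolved in DMSO with 20 min shaking at room temperature. Absorbance read at 550 nm, 620 nm reference.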

In a further experiment the test system is Bacillus cereus. Put plainly: Antibacterial activity against Bacillus cereus ATCC 11778 after 24 hrs by paper disk diffusion assay. It counts as functional. The essentials: (§1)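 Disk diffusion per CLSI. Overnight bacterial cultures spread on nutrient agar. 6.4 mm paper disks each loaded with 300 μg substance in 15 μL DMSO. Chloramphenicol positive control, DMSO negative control. Incubated 37 °C, 24 h. Nearest inhibition-zone diameter measured, averaged over two replicates. Scored –(<12 mm) to +++++ (≥26 mm).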
A general note: Agar diffusion results depend on both activity and mobility in agar.

The subject of the next experiment is Salmonella enteritidis. Put plainly: Antibacterial activity against Salmonella enteritidis ATCC 13076 after 24 hrs by paper disk diffusion assay. It counts as functional, Salmonella enterica subsp. enterica serovar Enteritidis. The essentials:
as §1

The subject of a further experiment is Aspergillus niger. Put plainly: Antifungal activity against Aspergillus niger ATCC 16404 after 24 to 48 hrs by paper disk diffusion assay. It counts as functional. The essentials: (§2)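 Fungal disk diffusion per CLSI. Overnight cultures spread on potato dextrose agar. 6.4 mm paper disks each loaded with 300 μg substance in 15 μL DMSO. Actidione and amphotericin B positive controls, DMSO negative control. Incubated 25 °C for 24–48 h. Inhibition-zone diameter averaged over two replicates, scored by diameter ranges.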

In the next experiment the test system is Bacillus subtilis. Put plainly: Antibacterial activity against Bacillus subtilis ATCC 6633 after 24 hrs by paper disk diffusion assay. It counts as functional. The essentials:
as §1

Another experiment relates to Enterococcus faecalis. Put plainly: Antibacterial activity against Enterococcus faecalis ATCC 7080 after 24 hrs by paper disk diffusion assay. The format is functional. The gist of the method: as §1
The subject of another experiment is Staphylococcus aureus. Briefly: Antibacterial activity against Staphylococcus aureus ATCC 6538 after 24 hrs by paper disk diffusion assay. It counts as functional. The gist of the method:
as §1

The nature of experiment [2]: Antifungal activity against Penicillium aurantiogriseum ATCC 16025 after 24 to 48 hrs by paper disk diffusion assay. It counts as functional. The gist of the method: as §2
The test system of a further experiment is Listeria monocytogenes. Briefly: Antibacterial activity against Listeria monocytogenes ATCC 19115 after 24 hrs by paper disk diffusion assay. It counts as functional. The gist of the method: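 Disk diffusion per CLSI, overnight culture spread on tryptone soya agar. 6.4 mm paper disks each loaded with 300 μg substance in 15 μL DMSO. Chloramphenicol positive control, DMSO negative control. Incubated 37 °C, 24 h. Inhibition-zone diameter measured, averaged over two replicates, and scored by diameter ranges.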

Each structure is given as a SMILES string. ≈ marks a conversion by molar mass, not a printed value. Where “and” joins values, the source holds several entries; their conditions need not be identical. Equal entries are not always repeated. Bounds are passed on as bounds.

As for `O=C(CO[C@H]1O[C@H](CO)[C@@H](O)[C@H](O)[C@H]1O)NCc1cn(Cc2ccccc2)nn1`, in [1], half-maximal inhibition (IC50) was put at 193 µg/mL (≈ 473 µM).
`C=CCNC(=O)CO[C@H]1O[C@H](COC(C)=O)C=C(OC(C)=O)/C1=C\C(=O)OCC` yielded an IC50 in [1] of 352 µg/mL (≈ 856 µM).
Turning to `CCCCCCCCCCCCNC(=O)CO[C@H]1O[C@H](COC(C)=O)C=C(OC(C)=O)C1=O`, the “diameter of the inhibition zone (DIZ)” value is 39 mm in the experiment on Bacillus cereus; <12 mm in the experiment on Salmonella enteritidis; 12 mm in the experiment with Aspergillus niger; 40 mm in the experiment with Bacillus subtilis; 24 mm in the experiment on Enterococcus faecalis; 17 mm in the experiment with Staphylococcus aureus. The “diameter of the inhibition zone (DIZ)” value in the experiment with Listeria monocytogenes was found to be 17 mm. For the same molecule, the “inhibition zone (IZ)” value was “>=26 mm” in the experiment with Bacillus cereus; 12 mm in the experiment with Aspergillus niger; “>=26 mm” in the experiment on Bacillus subtilis; 24 mm in the experiment with Enterococcus faecalis; 17 mm in the experiment with Staphylococcus aureus; > 26 mm and 30 mm in [2]. Also, the inhibition zone (IZ) with Listeria monocytogenes was found to be 17 mm. In experiment [1], this molecule gave an IC50 of 136 µg/mL (≈ 290 µM).
Regarding `O=C(CO[C@@H]1O[C@H](CO)[C@@H](O)[C@H](O)[C@H]1O)NCc1cn(Cc2ccccc2)nn1`, the IC50 in experiment [1] was 426 µg/mL (≈ 1040 µM).
For `CCOC(=O)/C=C1\C(OC(C)=O)=C[C@@H](COC(C)=O)O[C@@H]1OCC(=O)NCc1ccccc1`, the “diameter of the inhibition zone (DIZ)” value is <12 mm in the experiment with Bacillus cereus; <12 mm with Salmonella enteritidis; <12 mm in the experiment on Aspergillus niger; <12 mm in the experiment on Bacillus subtilis; 24 mm in the experiment on Enterococcus faecalis; <12 mm in the experiment with Staphylococcus aureus. In addition, the “diameter of the inhibition zone (DIZ)” value in the experiment with Listeria monocytogenes is listed as <12 mm. In addition, the inhibition zone (IZ) was 24 mm in the experiment with Enterococcus faecalis and 12 mm in experiment [2]. The same molecule had an IC50 in experiment [1] of 128 µg/mL (≈ 277 µM).
The molecule `CC(=O)OC[C@H]1O[C@H](OCC(=O)NCc2cn(Cc3ccccc3)nn2)[C@H](O)[C@@H](OC(C)=O)[C@H]1OC(C)=O` yielded an IC50 in experiment [1] of 879 µg/mL (≈ 1640 µM).
In turn, `CC(=O)OC[C@H]1O[C@H](OCC(=O)NCc2cn(Cc3ccccc3)nn2)[C@H](O)[C@@H](OC(C)=O)[C@@H]1OC(C)=O` came in with a half-inhibitory concentration (IC50) in experiment [1] of 69 µg/mL (≈ 129 µM).
For the molecule `C=CCCCCn1cc(CN(CC=C)C(=O)CO[C@H]2O[C@H](COCC=C)[C@H](OCC=C)[C@H](O)[C@H]2OCC=C)nn1`, the IC50 in experiment [1] worked out at 1190 µg/mL (≈ 2120 µM).
In turn, `CC(=O)OC[C@H]1O[C@@H](OCC(=O)NCc2cn(Cc3ccccc3)nn2)[C@H](O)[C@@H](OC(C)=O)[C@@H]1OC(C)=O` registered an IC50 in experiment [1] of 505 µg/mL (≈ 945 µM).
In the case of `C#CCNC(=O)CO[C@H]1O[C@H](COC(C)=O)C=C(OC(C)=O)/C1=C\C(=O)OCC`, the “diameter of the inhibition zone (DIZ)” value in the experiment on Bacillus cereus is <12 mm; in the experiment with Salmonella enteritidis, <12 mm; with Aspergillus niger, <12 mm; with Bacillus subtilis, <12 mm; in the experiment with Enterococcus faecalis it was 24 mm; with Staphylococcus aureus, <12 mm. Further, the “diameter of the inhibition zone (DIZ)” value in the experiment on Listeria monocytogenes was <12 mm. The figures for the inhibition zone (IZ) (with Enterococcus faecalis; in experiment [2]) were 24 mm and < 12 mm, respectively. The molecule further displayed a half-inhibitory concentration (IC50) in experiment [1] of 257 µg/mL (≈ 628 µM).
As to `C[C@@H]1C[C@@H]([C@H](O)CC2CC(=O)NC(=O)C2)C(=O)[C@@H](C)C1` [CYCLOHEXIMIDE], in the experiment on Aspergillus niger, the “diameter of the inhibition zone (DIZ)” value is recorded as 43 mm and the “inhibition zone (IZ)” value is on record as “>=26 mm”. In addition, the inhibition zone (IZ) in experiment [2] is > 26 mm and 26 mm.
With `CCCCCCCCCCCCNC(=O)CO[C@@H]1O[C@H](COC(C)=O)C=C(OC(C)=O)C1=O`, the “diameter of the inhibition zone (DIZ)” value in the experiment on Bacillus cereus was 16 mm; in the experiment with Salmonella enteritidis it was 14 mm; with Aspergillus niger, 40 mm; in the experiment with Bacillus subtilis, 21 mm; in the experiment with Enterococcus faecalis it was <12 mm; in the experiment on Staphylococcus aureus it was 13 mm. Besides, the “diameter of the inhibition zone (DIZ)” value in the experiment with Listeria monocytogenes was 14 mm. The “inhibition zone (IZ)” value in the experiment on Bacillus cereus was 14 mm; in the experiment with Salmonella enteritidis, 14 mm; in the experiment on Aspergillus niger it was “>=26 mm”; in the experiment on Bacillus subtilis it was 18 mm; in the experiment with Staphylococcus aureus, 13 mm; in experiment [2], > 26 mm and 33 mm. Further, in the experiment with Listeria monocytogenes, the “inhibition zone (IZ)” value is on record as 14 mm. In [1], this molecule came in with an IC50 of 45 µg/mL (≈ 95.8 µM).
Regarding `C#CCNC(=O)CO[C@H]1O[C@H](COC(C)=O)C=C(OC(C)=O)C1=O`, the half-inhibitory concentration (IC50) in [1] was 282 µg/mL (≈ 831 µM).
In experiment [1], `CC(=O)OC[C@@H]1C=C(OC(C)=O)C(=O)[C@@H](OCC(=O)NCc2cn(Cc3ccccc3)nn2)O1` displayed a concentration for half-maximal inhibition (IC50) of 10300 µg/mL (≈ 21800 µM).
Consider `OO` [HYDROGEN PEROXIDE], for which inhibition in [1] was half-maximal at 2 µg/mL (≈ 58.8 µM) (IC50).
For `O=C(CO[C@H]1O[C@H](CO)[C@H](O)[C@H](O)[C@H]1O)NCc1cn(Cc2ccccc2)nn1`, in experiment [1], the IC50 was 617 µg/mL (≈ 1510 µM).
Molecule `C=CCCCCn1cc(CNC(=O)CO[C@H]2O[C@H](COC(C)=O)[C@H](OC(C)=O)[C@H](OC(C)=O)[C@H]2O)nn1` had an IC50 in experiment [1] of 63 µg/mL (≈ 120 µM).
As for `O=C(N[C@H](CO)[C@H](O)c1ccc([N+](=O)[O-])cc1)C(Cl)Cl` [CHLORAMPHENICOL], the “diameter of the inhibition zone (DIZ)” value stood at 31 mm in the experiment with Bacillus cereus; 41 mm in the experiment on Salmonella enteritidis; 40 mm in the experiment with Bacillus subtilis; 37 mm in the experiment with Enterococcus faecalis; 36 mm with Staphylococcus aureus; 33 mm in the experiment on Listeria monocytogenes. In addition, the “inhibition zone (IZ)” value with Bacillus cereus, in the experiment with Salmonella enteritidis, with Bacillus subtilis, in the experiment with Enterococcus faecalis, with Staphylococcus aureus and in the experiment on Listeria monocytogenes was “>=26 mm” in each case.
Regarding `CC(=O)OC[C@@H]1C=C(OC(C)=O)C(=O)[C@@H](OCC(=O)NCc2ccccc2)O1`, half-maximal inhibition in experiment [1] (IC50) was put at 163 µg/mL (≈ 416 µM).
Consider `CCCCCCCCCCCCNC(=O)CO[C@H]1O[C@H](COC(C)=O)C=C(OC(C)=O)/C1=C\C(=O)OCC`, for which the “diameter of the inhibition zone (DIZ)” value in the experiment with Bacillus cereus is <12 mm; with Salmonella enteritidis it was <12 mm; in the experiment on Aspergillus niger, <12 mm; in the experiment with Bacillus subtilis it was 12 mm; with Enterococcus faecalis, 22 mm; in the experiment with Staphylococcus aureus it was 20 mm. In addition, in the experiment on Listeria monocytogenes, the “diameter of the inhibition zone (DIZ)” value is <12 mm. The “inhibition zone (IZ)” value came out at 12 mm in the experiment with Bacillus subtilis, 22 mm in the experiment with Enterococcus faecalis, 20 mm in the experiment on Staphylococcus aureus and 12 mm in experiment [2]. The midpoint of inhibition in experiment [1], the IC50, lay at 76 µg/mL (≈ 141 µM).
In experiment [1], `C=CCCCCn1cc(CNC(=O)CO[C@H]2O[C@H](CO)[C@H](O)[C@H](O)[C@H]2O)nn1` showed an IC50 of 394 µg/mL (≈ 984 µM).
In experiment [1], `C[S+](C)[O-]` [DIMETHYL SULFOXIDE] registered an IC50 of 199 µg/mL (≈ 2550 µM).
Turning to `CCOC(=O)/C=C1\C(OC(C)=O)=C[C@@H](COC(C)=O)O[C@@H]1OCC(=O)NCc1cn(Cc2ccccc2)nn1`, the IC50 in [1] amounted to 12000 µg/mL (≈ 22100 µM).
As for `C[C@@H]1[C@H](O)[C@@H](C)/C=C/C=C/C=C/C=C/C=C/C=C/C=C/[C@H](O[C@@H]2O[C@H](C)[C@@H](O)[C@H](N)[C@@H]2O)C[C@@H]2O[C@](O)(C[C@@H](O)C[C@@H](O)[C@H](O)CC[C@@H](O)C[C@@H](O)CC(=O)O[C@H]1C)C[C@H](O)[C@H]2C(=O)O` [AMPHOTERICIN B], in the experiment on Aspergillus niger, the “diameter of the inhibition zone (DIZ)” value amounted to 22 mm and the “inhibition zone (IZ)” value is 22 mm. The inhibition zone (IZ) in [2] is > 26 mm and 26 mm.

What is called IC50 is the concentration that inhibits the measured activity by half. Lower therefore signals higher potency.

The record behind these values is ChEMBL document CHEMBL1641513, “Synthesis of sugars embodying conjugated carbonyl systems and related triazole derivatives from carboxymethyl glycoside lactones. Evaluation of their antimicrobial activity and toxicity” (Bioorg Med Chem, 2011).
